Results: publication PMC6347502 (Photochemistry and photobiology, 2018)
Several values for one entry are separate records, joined by “and”; a condition that tells them apart may be missing. Equal values may be shown once. Read-outs that look alike come from different tables or passages of the source.

Key:
[1] = aerated MeCN; cited from earlier work
[2] = cited from earlier work
[3] = system: SK-MEL-28 malignant melanoma cells; experiment: Cytotoxicity and photocytotoxicity, resazurin cell viability, melanoma cells; format: cell-based, human
How it was run: (§1)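 HL-60 cells (suspension, RPMI 1640 + 20% FBS) or SK-MEL-28 cells (adherent, EMEM + 10% FBS) were used in log phase at ≥93% viability and equilibrated for 3 h. Chloride salts were diluted in DPBS (1 nM–300 µM; DMSO <0.1%) and incubated 16 h at 37 °C, 5% CO₂. Cells were then kept dark or given 100 J cm⁻² of visible light (400–700 nm, 44 mW cm⁻²) or red LED light (625 nm, 52.5 mW cm⁻²). After 48 h, resazurin was added for 3 h; fluorescence ex 530/em 620 nm. Triplicate. EC50 from sigmoidal dose–response fit; PI = dark/light EC50.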

[4] = system: HL-60 human promyelocytic leukemia cells; experiment: Cytotoxicity and photocytotoxicity, resazurin cell viability, leukemia cells; format: cell-based
How it was run: as §1

[5] = Singlet oxygen sensitization quantum yield; format: physicochemical
[6] = Steady-state and time-resolved emission; format: physicochemical
How it was run: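 PF₆⁻ salts, 5–20 µM, in MeCN argon-sparged in a long-stem cuvette, or as 4:1 EtOH:MeOH glass frozen in liquid N₂ (77 K). Quantum yields from corrected steady-state spectra relative to [Ru(bpy)₃](PF₆)₂ (0.095 deaerated MeCN at 298 K; 0.38 at 77 K). Lifetimes measured with nitrogen/dye laser excitation at 457 nm, monitored at emission maximum, stroboscopic detection.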

[7] = Nanosecond transient absorption lifetime; format: physicochemical; details: degassed MeCN
How it was run: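 Nanosecond laser flash photolysis on MeCN solutions argon-purged for 45 min. Excitation was 355 nm from a Nd:YAG third harmonic (4.1 ns pulse, 1 Hz). Transient difference absorption spectra were recorded and lifetimes taken from signal decays.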

pUC19 plasmid DNA = experiment: DNA photocleavage, plasmid gel mobility shift assay; format: biochemical; details: pUC19 20 μM NPs, visible light 14 J cm^−2
[8] = UV-vis absorption, molar extinction coefficient at 625 nm; format: physicochemical
How it was run: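 PF₆⁻ salts in spectroscopic-grade MeCN. ε was taken from the slope of absorbance versus concentration over five concentrations, measured in duplicate.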

Structure (SMILES)	ΦΔ of standard [1]	Φem reference value ([2]; 77 K in frozen 4:1 v/v EtOH:MeOH)	Φem reference value ([2]; 298 K in aerated MeCN)	Φem reference value ([2]; 298 K in deaerated MeCN)	emission lifetime [2] [μs]	PI red light, SKMEL28 ([3]; ratio of dark to red-light (625 nm) EC50, SKMEL28)	PI (phototherapeutic index) visible light, SKMEL28 ([3]; ratio of dark to visible-light EC50, SKMEL28)	EC50 ([3]; read-out: EC50 dark, SKMEL28, SKMEL28, dark) [µM]	PI red light, HL60 ([4]; ratio of dark to red-light (625 nm) EC50, HL60)	PI visible light, HL60 ([4]; ratio of dark to visible-light EC50, HL60)	ΦΔ (singlet oxygen quantum yield) 298 K ([5]; air-saturated MeCN at 298 K, relative to [Ru(bpy)3](PF6)2)	1O2 quantum yield (ΦΔ) ([5]; air-saturated MeCN, room temperature)	τem 77 K ([6]; 77 K, EtOH:MeOH (4:1) glass)	Φ (emission quantum yield) 77 K ([6]; 77 K, EtOH:MeOH (4:1) glass, PF6 salt)	τem 298 K ([6]; 298 K, argon-purged MeCN)	Φ (emission quantum yield) 298 K ([6]; 298 K, argon-purged MeCN, PF6 salt)	τTA, lifetime of nonemissive 3IL state [7] [μs]	MC:NP ratio for complete photocleavage (conversion of Form I to Form II DNA) (pUC19 plasmid DNA)	molar absorptivity at 625 nm (ε625 nm) [8] [M⁻¹ cm⁻¹]
F[P-](F)(F)(F)(F)F.F[P-](F)(F)(F)(F)F.[Ru+2].c1ccc(-c2ccccn2)nc1.c1ccc(-c2ccccn2)nc1.c1ccc(-c2ccccn2)nc1 [[Ru(bpy)3](PF6)2]	0.56	0.38	0.012	0.095	0.9	–	–	–	–	–	–	–	–	–	–	–	–	–	–
F[P-](F)(F)(F)(F)F.F[P-](F)(F)(F)(F)F.[Ru+2].c1ccc(-c2ccccn2)nc1.c1ccc(-c2ccccn2)nc1.c1csc(-c2ccc(-c3cc4cccnc4c4ncccc34)s2)c1 [Compound 2, Ru(bpy)2(phen-2T)PF6]	–	–	–	–	–	2	150	32 ± 1	19	835	0.78	74–78% and 78% and 74%	6,600 ns	0.14	1,030 ns	0.0092	43	1	< 100
